ChEMBL document CHEMBL2203049, “Novel retinoic acid 4-hydroxylase (CYP26) inhibitors based on a 3-(1H-imidazol- and triazol-1-yl)-2,2-dimethyl-3-(4-(phenylamino)phenyl)propyl scaffold” (Bioorg Med Chem, 2012)

Legend:
Cytochrome P450 26A1 = target: T1, Cytochrome P450 26A1 (Homo sapiens, UniProt O43174); test: Inhibition of CYP26A1 in human MCF7 cell microsomes using [3H]ATRA as substrate after 1 hr by scintillation counter analysis; design: species or system Microsome
T1 sequence (O43174 whole entry): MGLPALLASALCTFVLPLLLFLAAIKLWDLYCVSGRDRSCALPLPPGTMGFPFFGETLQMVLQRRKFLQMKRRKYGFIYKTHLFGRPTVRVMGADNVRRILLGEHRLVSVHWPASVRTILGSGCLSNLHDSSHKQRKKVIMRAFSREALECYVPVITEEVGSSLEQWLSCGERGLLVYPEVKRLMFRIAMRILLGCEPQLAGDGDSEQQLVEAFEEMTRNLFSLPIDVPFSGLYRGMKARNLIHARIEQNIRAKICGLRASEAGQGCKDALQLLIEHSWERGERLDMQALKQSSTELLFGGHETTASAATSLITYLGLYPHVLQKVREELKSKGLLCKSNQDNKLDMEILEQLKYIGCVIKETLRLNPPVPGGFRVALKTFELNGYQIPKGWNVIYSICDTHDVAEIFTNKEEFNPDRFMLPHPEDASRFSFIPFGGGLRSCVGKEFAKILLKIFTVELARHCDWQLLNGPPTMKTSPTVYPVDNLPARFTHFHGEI
Summary of the method: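 MCF-7 cells (RPMI 1640, 10% FCS, 2 mM L-glutamine, 37 °C, 5% CO₂) pretreated 24 h with 1 µM RA to induce CYP26; microsomes by differential centrifugation, activity normalised by cytochrome c reductase. 50 µg microsomal protein, 2 mM NADPH, 10 nM ATRA plus 0.1 µCi ³H-ATRA, pH 7.4 Tris/KCl/MgCl₂/BSA, inhibitor 1–1000 nM, 1 h 37 °C; acetonitrile quench, C18 HPLC, flow scintillation; inhibition from metabolite peak area fraction versus no-inhibitor control.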

CYP1A2 = target: T2, CYP1A2 (Homo sapiens, UniProt P05177); test: Inhibition of CYP1A2 in human liver microsomes at 0.4 uM; format: ADME, Microsome
T2 sequence (P05177 whole entry): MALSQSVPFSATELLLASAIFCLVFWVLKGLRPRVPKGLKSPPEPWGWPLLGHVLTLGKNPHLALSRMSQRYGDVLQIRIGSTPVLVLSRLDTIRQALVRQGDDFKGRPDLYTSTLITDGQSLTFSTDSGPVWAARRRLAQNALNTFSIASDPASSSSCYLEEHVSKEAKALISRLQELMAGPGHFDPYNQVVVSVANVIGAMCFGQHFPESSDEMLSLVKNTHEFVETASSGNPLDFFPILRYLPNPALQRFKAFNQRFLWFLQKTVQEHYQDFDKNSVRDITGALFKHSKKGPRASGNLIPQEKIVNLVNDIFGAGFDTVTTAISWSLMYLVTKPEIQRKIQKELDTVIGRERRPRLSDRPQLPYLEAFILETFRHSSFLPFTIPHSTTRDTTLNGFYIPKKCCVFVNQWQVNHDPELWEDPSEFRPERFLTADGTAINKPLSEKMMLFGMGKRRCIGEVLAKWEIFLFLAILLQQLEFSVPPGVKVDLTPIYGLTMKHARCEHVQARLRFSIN

CYP2C9 = CYP2C9 (Homo sapiens, UniProt P11712); test: Inhibition of CYP2C9 in human liver microsomes at 0.4 uM; format: ADME, Microsome
CYP3A4 = CYP3A4 (Homo sapiens, UniProt P08684); test: Inhibition of CYP3A4 in human liver microsomes at 0.4 uM; format: ADME, Microsome
Cytochrome P450 2D6 = Cytochrome P450 2D6 (Homo sapiens, UniProt P10635); test: Inhibition of CYP2D6 in human liver microsomes; format: ADME, Microsome
[1] = Selectivity ratio of IC50 for CYP2C9 in human liver microsomes to IC50 for CYP26A1 in human MCF7 cell microsomes
[2] = Selectivity ratio of IC50 for CYP2D6 in human liver microsomes to IC50 for CYP26A1 in human MCF7 cell microsomes
Cytochrome P450 3A4 = Cytochrome P450 3A4 (Homo sapiens, UniProt P08684); test: Inhibition of CYP3A4 in human liver microsomes; format: ADME, Microsome
CYP2D6 = CYP2D6 (Homo sapiens, UniProt P10635); test: Inhibition of CYP2D6 in human liver microsomes at 0.4 uM; format: ADME, Microsome
Cytochrome P450 2C9 = Cytochrome P450 2C9 (Homo sapiens, UniProt P11712); test: Inhibition of CYP2C9 in human liver microsomes; format: ADME, Microsome
Cytochrome P450 1A2 = target: T3, Cytochrome P450 1A2 (Homo sapiens, UniProt P05177); test: Inhibition of CYP1A2 in human liver microsomes; format: ADME, Microsome
T3 sequence (P05177 whole entry): T2 sequence (P05177 whole entry)

CYP2C19 = CYP2C19 (Homo sapiens, UniProt P33261); test: Inhibition of CYP2C19 in human liver microsomes at 0.4 uM; format: ADME, Microsome
[3] = Selectivity ratio of IC50 for CYP3A4 in human liver microsomes to IC50 for CYP26A1 in human MCF7 cell microsomes
[4] = Selectivity ratio of IC50 for CYP1A2 in human liver microsomes to IC50 for CYP26A1 in human MCF7 cell microsomes
Cytochrome P450 2C19 = Cytochrome P450 2C19 (Homo sapiens, UniProt P33261); test: Inhibition of CYP2C19 in human liver microsomes; format: ADME, Microsome
Chain of Cytochrome P450 2C19 (P33261 whole entry): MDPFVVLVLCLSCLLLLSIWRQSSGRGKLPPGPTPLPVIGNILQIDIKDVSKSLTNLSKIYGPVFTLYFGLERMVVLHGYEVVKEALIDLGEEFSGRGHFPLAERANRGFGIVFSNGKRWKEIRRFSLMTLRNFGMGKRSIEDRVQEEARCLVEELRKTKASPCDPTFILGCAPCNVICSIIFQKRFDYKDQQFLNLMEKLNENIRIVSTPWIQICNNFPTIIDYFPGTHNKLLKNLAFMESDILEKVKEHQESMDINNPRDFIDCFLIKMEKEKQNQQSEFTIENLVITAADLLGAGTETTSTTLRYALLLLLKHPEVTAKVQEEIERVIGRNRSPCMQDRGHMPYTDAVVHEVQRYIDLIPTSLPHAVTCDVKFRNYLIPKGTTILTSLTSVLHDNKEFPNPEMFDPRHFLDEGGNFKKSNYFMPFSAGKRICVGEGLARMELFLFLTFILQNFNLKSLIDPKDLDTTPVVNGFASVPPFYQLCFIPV

Chain of CYP2C19 (P33261 whole entry): as above
Chain of CYP2C9 (P11712 whole entry): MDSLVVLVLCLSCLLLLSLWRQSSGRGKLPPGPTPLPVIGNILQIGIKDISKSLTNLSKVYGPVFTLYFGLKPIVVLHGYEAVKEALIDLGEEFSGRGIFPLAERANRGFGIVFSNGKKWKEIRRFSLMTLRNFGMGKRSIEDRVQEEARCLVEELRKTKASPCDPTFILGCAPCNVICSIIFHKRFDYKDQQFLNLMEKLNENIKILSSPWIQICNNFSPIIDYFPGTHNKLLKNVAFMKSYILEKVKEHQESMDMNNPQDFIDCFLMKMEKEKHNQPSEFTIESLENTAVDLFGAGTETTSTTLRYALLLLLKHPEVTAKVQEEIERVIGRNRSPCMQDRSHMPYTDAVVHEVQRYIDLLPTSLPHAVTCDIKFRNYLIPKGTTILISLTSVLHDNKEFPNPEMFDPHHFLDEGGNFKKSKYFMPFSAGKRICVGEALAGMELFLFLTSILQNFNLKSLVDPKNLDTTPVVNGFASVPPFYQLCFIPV
Chain of CYP3A4 (P08684 whole entry): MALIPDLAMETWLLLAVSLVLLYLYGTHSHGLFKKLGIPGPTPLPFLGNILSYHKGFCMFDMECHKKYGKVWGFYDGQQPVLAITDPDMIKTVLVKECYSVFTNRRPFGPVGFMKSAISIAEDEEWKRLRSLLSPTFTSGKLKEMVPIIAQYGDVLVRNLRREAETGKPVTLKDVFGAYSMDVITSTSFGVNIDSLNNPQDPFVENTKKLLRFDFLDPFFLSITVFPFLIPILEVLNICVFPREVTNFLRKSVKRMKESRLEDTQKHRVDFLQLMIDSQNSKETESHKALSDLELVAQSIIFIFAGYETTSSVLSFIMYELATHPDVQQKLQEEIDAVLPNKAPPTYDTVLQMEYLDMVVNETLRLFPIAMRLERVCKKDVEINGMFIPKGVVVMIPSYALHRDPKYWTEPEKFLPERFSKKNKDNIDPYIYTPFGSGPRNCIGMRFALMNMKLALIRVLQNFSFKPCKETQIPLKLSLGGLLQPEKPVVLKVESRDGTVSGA
Chain of CYP2D6 (P10635 whole entry): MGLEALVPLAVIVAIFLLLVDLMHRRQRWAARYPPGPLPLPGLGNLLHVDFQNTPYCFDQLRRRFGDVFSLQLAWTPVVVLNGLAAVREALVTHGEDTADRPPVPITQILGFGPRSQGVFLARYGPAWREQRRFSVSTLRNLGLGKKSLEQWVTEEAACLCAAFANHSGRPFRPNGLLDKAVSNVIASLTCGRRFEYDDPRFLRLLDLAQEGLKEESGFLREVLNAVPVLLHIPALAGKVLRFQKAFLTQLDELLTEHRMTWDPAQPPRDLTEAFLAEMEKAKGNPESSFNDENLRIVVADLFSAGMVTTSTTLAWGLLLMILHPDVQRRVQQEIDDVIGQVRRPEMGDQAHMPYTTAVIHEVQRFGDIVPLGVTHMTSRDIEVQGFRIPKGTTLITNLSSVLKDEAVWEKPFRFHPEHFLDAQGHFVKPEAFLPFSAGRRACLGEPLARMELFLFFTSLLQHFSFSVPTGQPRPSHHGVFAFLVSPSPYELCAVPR
Chain of Cytochrome P450 2C9 (P11712 whole entry): as the sequence (P11712 whole entry) above
Chain of Cytochrome P450 3A4 (P08684 whole entry): as the sequence (P08684 whole entry) above
Chain of Cytochrome P450 2D6 (P10635 whole entry): as the sequence (P10635 whole entry) above

With `COC(=O)C(C)(C)C(c1ccc(Nc2ccccc2)cc1)n1cncn1` (stereo not drawn) the IC50 (Cytochrome P450 26A1) was 0.013 µM, the inhibition at 0.4 µM (CYP1A2) was 10% and the inhibition at 0.4 µM (CYP2C9) was 19%. For the same compound, the inhibition at 0.4 µM (CYP3A4) was 47%, the IC50 (Cytochrome P450 2D6) was 1.3 µM and the “Ratio IC50” value [1] was over 100. The “Ratio IC50” value [2] was over 100, the IC50 (Cytochrome P450 3A4) was 0.2 µM and the inhibition at 0.4 µM (CYP2D6) was 13%. It also gave an IC50 (Cytochrome P450 2C9) of 9.1 µM, an IC50 (Cytochrome P450 1A2) of 8.5 µM and an inhibition at 0.4 µM (CYP2C19) of 19%. For the same compound, the “Ratio IC50” value [3] was 15, the “Ratio IC50” value [4] was over 100 and the IC50 (Cytochrome P450 2C19) was 4.2 µM.
Compound `COC(=O)C(C)(C)C(c1ccc(Nc2ccc(C(C)=O)cc2)cc1)n1cncn1` (stereo not drawn) has an IC50 (Cytochrome P450 26A1) of 0.095 µM.
`CC(C)(C(=O)O)C(c1ccc(Nc2ccccc2)cc1)n1ccnc1` (stereo not drawn) showed an IC50 (Cytochrome P450 26A1) of over 1 µM.
`CC(C)(C(=O)O)C(c1ccc(Nc2ccc(C(=O)O)cc2)cc1)n1cncn1` (stereo not drawn) gave an IC50 (Cytochrome P450 26A1) of 0.085 µM.
`CNC(=O)C(C)(C)C(c1ccc(Nc2ccccc2)cc1)n1ccnc1` (stereo not drawn) gave an IC50 (Cytochrome P450 26A1) of 0.2 µM.
`CCNC(=O)C(C)(C)C(c1ccc(Nc2ccccc2)cc1)n1ccnc1` (stereo not drawn) gave an IC50 (Cytochrome P450 26A1) of 0.25 µM.
With `CNC(=O)C(C)(C)C(c1ccc(Nc2ccc(OC)cc2)cc1)n1ccnc1` (stereo not drawn) the IC50 (Cytochrome P450 26A1) was over 1 µM.
With `CNC(=O)C(C)(C)C(c1ccc(Nc2ccc(Cl)cc2)cc1)n1ccnc1` (stereo not drawn) the IC50 (Cytochrome P450 26A1) was 1 µM.
With `CNC(=O)C(C)(C)C(c1ccc(Nc2ccccc2)cc1)n1cncn1` (stereo not drawn) the IC50 (Cytochrome P450 26A1) was 1 µM.
`C[C@H]([C@@H](c1ccc(Nc2nc3ccccc3s2)cc1)n1cncn1)N(C)C` showed an inhibition at 0.4 µM (CYP1A2) of 6%, an inhibition at 0.4 µM (CYP2C9) of 3% and an inhibition at 0.4 µM (CYP3A4) of 83%. It also gave an inhibition at 0.4 µM (CYP2D6) of 27% and an inhibition at 0.4 µM (CYP2C19) of 17%.
